Laboratory results as given in ChEMBL document CHEMBL2424598, “Identification and optimization of pteridinone Toll-like receptor 7 (TLR7) agonists for the oral treatment of viral hepatitis” (J Med Chem, 2013).

Legend:
[1] = species on record: Homo sapiens; experiment: Selectivity ratio of MEC for TLR8-mediated TNFalpha production in human PBMC to MEC for TLR7-mediated IFNalpha production in human PBMC
Summary of the method: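 Cryopreserved human PBMCs came from leukapheresis of a single healthy donor selected as a consistent responder. Cells were incubated with compound for 24 h over an eight-point concentration range, and cytokine release was measured. MEC is the lowest concentration giving cytokine levels at least 3-fold above untreated cultures, determined per cytokine.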

[2] = molecular target: T1, Toll-like receptor 7 (Homo sapiens) (UniProt Q9NYK1); experiment: Agonist activity at TLR7-mediated IFNalpha production in human PBMC assessed as minimum concentration of compound necessary to generate >3 fold of cytokine levels relative to control
T1 sequence (whole entry): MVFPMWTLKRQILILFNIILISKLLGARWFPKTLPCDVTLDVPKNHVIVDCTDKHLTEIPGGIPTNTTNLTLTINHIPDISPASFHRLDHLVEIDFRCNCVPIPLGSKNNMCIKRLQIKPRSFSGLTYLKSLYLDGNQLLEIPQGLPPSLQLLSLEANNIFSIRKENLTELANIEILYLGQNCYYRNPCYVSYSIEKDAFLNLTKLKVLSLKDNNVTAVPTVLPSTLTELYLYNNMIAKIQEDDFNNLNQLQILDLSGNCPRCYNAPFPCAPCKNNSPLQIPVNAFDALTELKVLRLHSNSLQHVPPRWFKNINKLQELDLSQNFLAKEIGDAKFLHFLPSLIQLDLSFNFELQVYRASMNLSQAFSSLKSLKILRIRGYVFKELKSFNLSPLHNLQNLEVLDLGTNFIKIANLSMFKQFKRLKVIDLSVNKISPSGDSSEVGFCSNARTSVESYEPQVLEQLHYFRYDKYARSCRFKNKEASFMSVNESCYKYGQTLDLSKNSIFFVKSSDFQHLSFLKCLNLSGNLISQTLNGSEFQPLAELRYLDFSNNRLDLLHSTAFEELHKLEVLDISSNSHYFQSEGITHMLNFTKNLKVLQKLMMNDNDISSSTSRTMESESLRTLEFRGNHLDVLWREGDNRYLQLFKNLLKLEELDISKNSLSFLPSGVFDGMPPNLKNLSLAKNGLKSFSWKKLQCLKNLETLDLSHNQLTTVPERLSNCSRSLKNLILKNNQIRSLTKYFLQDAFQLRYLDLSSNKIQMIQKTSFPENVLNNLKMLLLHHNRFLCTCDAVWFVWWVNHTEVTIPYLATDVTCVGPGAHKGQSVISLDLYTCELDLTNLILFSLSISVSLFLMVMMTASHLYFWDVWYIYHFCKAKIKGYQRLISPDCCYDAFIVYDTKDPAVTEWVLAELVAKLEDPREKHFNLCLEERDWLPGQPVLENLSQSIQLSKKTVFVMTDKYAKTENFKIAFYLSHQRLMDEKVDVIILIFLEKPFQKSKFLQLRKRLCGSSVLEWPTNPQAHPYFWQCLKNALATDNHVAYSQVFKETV
Summary of the method: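 Cryopreserved PBMCs from leukapheresis of a single healthy human donor, chosen as a consistent, robust responder to TLR7 agonist stimulation. Cells were incubated with compound for 24 h over an eight-point concentration range. Secreted IFN-α was measured to build dose-response curves. MEC was taken as the lowest concentration giving cytokine levels ≥3-fold over untreated control cultures.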

[3] = Lipophilicity, log D of the compound; format: physicochemical; conditions: octanol/water

Ratio [1] | MEC [2] [nM] | logD [3] | Structure (SMILES)
10 | 300 | – | CCCCOc1nc(N)c2c(n1)N1Cc3cccc(CN4CCCC4)c3CC1C(=O)N2 (configuration not stated)
0.3 | – | – | CCCCOc1nc(N)c2c(n1)N(Cc1ccccc1)CC(=O)N2
10 | 1000 | – | CCCN(C)C(=O)c1nc(N)c2[nH]c(=O)c(=O)n(Cc3cccc(CN4CCCC4)c3)c2n1
10 | 1000 | – | CCCCOc1nc(N)c2c(n1)N(C)C(Cc1ccc(CN3CCCC3)cc1)C(=O)N2 (configuration not stated)
3.3 | 3000 | – | Nc1nc(OCC2CCCCC2)nc2c1NC(=O)CN2Cc1cccc(CN2CCCC2)c1
30 | 10 | – | CCCCOc1nc(N)c2c(n1)N(Cc1ccc(CN3CCCC3)cc1)C(C)C(=O)N2 (configuration not stated)
1000 | 10 | – | CCCCNc1nc(N)c2c(n1)N(Cc1cccc(CN3CCCC3)c1)CC(=O)N2
3.3 | 30 | – | CCCCOc1nc(N)c2c(n1)N(Cc1cccc(CN3CCCCC3)c1)CC(=O)N2
100 | 100 | – | CCCCOc1nc(N)c2c(n1)N(Cc1ccccc1CN1CCCC1)CC(=O)N2
1000 | 10 | 1 | COCCOc1nc(N)c2c(n1)N(Cc1cccc(CN3CCCC3)c1)CC(=O)N2
3 | 100 | – | COCCOc1nc(N)c2[nH]c(=O)c(=O)n(Cc3cccc(CN4CCCC4)c3)c2n1
3.3 | 300 | – | CCCCOc1nc(N)c2c(n1)N(Cc1cccc(CN3CCOCC3)c1)CC(=O)N2
10 | 30 | – | CCCCOc1cc2c(c(N)n1)NC(=O)CN2Cc1ccc(CN2CCCC2)cc1
0 | 10000 | – | CC(C)COc1nc(N)c2c(n1)N(Cc1cccc(CN3CCCC3)c1)CC(=O)N2
10 | 3 | – | CCCCOc1nc(N)c2c(n1)N(Cc1ccc(-c3cccc(CN4CCCC4)c3)cc1)CC(=O)N2
10 | 30 | – | Nc1nc(OCCC2CC2)nc2c1NC(=O)CN2Cc1cccc(CN2CCCC2)c1
30 | 3 | – | CCCCOc1nc(N)c2c(n1)N(Cc1ccc(CCCN3CCCC3)nc1)CC(=O)N2
33 | 3 | – | CCCCOc1nc(N)c2[nH]c(=O)c(=O)n(Cc3cccc(CN4CCCC4)c3)c2n1
3 | 10 | – | CCCCOc1cc2c([nH]c(=O)c(=O)n2Cc2ccc(-c3ccc(CN4CCCC4)cc3)cc2)c(N)n1
33 | 3 | – | CCC[C@H](C)Oc1nc(N)c2c(n1)N(Cc1cccc(CN3CCCC3)c1)CC(=O)N2
30 | 100 | – | CCCCSc1nc(N)c2c(n1)N(Cc1cccc(CN3CCCC3)c1)CC(=O)N2
10 | 3 | – | CCCCOc1nc(N)c2c(n1)N(Cc1ccc3c(c1)CCN(C(C)C)C3)CC(=O)N2
100 | 100 | – | CCCCCOc1nc(N)c2c(n1)N(Cc1cccc(CN3CCCC3)c1)CC(=O)N2

Ratio [1] | MEC [2] [nM] | logD [3] | Structure (SMILES)
30 | 300 | – | CCCCOc1nc(N)c2c(n1)N(Cc1cccc(CN3CCCC3)c1)C(C)C(=O)N2 (configuration not stated)
3 | 3 | – | CCCCOc1nc(N)c2c(n1)N(Cc1ccc3c(c1)CN(C(C)C)CC3)CC(=O)N2
30 | 320 | – | CCCCCc1nc(N)c2c(n1)N(Cc1cccc(CN3CCCC3)c1)CC(=O)N2
10 | 1000 | – | CCCN(C)C(=O)c1nc(N)c2c(n1)N(Cc1cccc(CN3CCCC3)c1)CC(=O)N2
– | 0.03 | – | CCCCOc1nc(N)c2[nH]c(=O)n(Cc3cccc(CN4CCCC4)c3)c2n1
10 | 0.32 | – | COCCOc1cc2c(c(N)n1)NC(=O)CN2Cc1ccc(CN2CCCC2)cc1
30 | 320 | – | CCCCOc1nc(N)c2c(n1)N(C)C(Cc1cccc(CN3CCCC3)c1)C(=O)N2 (configuration not stated)
3 | 30 | – | CCCCOc1cc2c([nH]c(=O)c(=O)n2Cc2ccc(-c3cccc(CN4CCCC4)c3)cc2)c(N)n1
100 | 10 | – | Nc1nc(OCC2CCOCC2)nc2c1NC(=O)CN2Cc1cccc(CN2CCCC2)c1
3.3 | 3000 | – | Nc1nc(OCc2ccccc2)nc2c1NC(=O)CN2Cc1cccc(CN2CCCC2)c1
3 | 1000 | – | CCCCOc1nc(N)c2c(n1)N(Cc1cccc(CN3CCCC3)c1)C1(CC1)C(=O)N2
– | > 10000 | – | CCCCOc1nc(N)c2c(n1)NC(Cc1cccc(CN3CCCC3)c1)C(=O)N2 (configuration not stated)
3.3 | 3 | – | CCCCOc1nc(N)c2c(n1)N(Cc1ccc(-c3ccc(CN4CCCC4)cc3)cc1)CC(=O)N2
10 | 300 | – | CCCCOc1cc2c(c(N)n1)NC(=O)CN2Cc1cccc(CN2CCCC2)c1
– | > 10000 | – | CCCCOc1nc(N)c2c(n1)N(Cc1cccc(CN3CCCC3)c1)CCC(=O)N2
30 | 3 | – | CCCCNc1nc(N)c2[nH]c(=O)c(=O)n(Cc3cccc(CN4CCCC4)c3)c2n1
3 | 3 | – | CCCCOc1cc2c([nH]c(=O)c(=O)n2Cc2ccc(CN3CCCC3)cc2)c(N)n1
10 | 0.32 | – | CCCCOc1nc(N)c2[nH]c(=O)c(=O)n(Cc3ccc(CN4CCCC4)cc3)c2n1
10 | 30 | – | CCCCOc1cc2c([nH]c(=O)c(=O)n2Cc2cccc(CN3CCCC3)c2)c(N)n1
10 | 1000 | – | COCCNc1nc(N)c2c(n1)N(Cc1cccc(CN3CCCC3)c1)CC(=O)N2
10 | 1 | – | CCCCOc1nc(N)c2c(n1)N(Cc1ccc(CN3CCCC3)cc1)CC(=O)N2
30 | 10 | – | CCC(CC)COc1nc(N)c2c(n1)N(Cc1cccc(CN3CCCC3)c1)CC(=O)N2
